Hits are enriched below; roughly 4% of the tested compounds scored in any of these assays.
KCNK9 block: human KCNK9 channel inhibition | Q9NPC2 | HEK293 KCNK9, FluxOR thallium flux fluorescence; hits give low values | B-score at 10 µM | hit rate 1.2% among 310,000 | AID 488922;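 active = ratio B-score over 3 SD below the library mean, with starting fluorescence within 5 SD of its mean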;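 also: negative B-score means less thallium flux so channel inhibition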
KCNQ1 act: potentiators or activators of human KCNQ1 potassium channel | P51787 | CHO-K1 KCNQ1, thallium flux FluxOR fluorescence; hits give high values | B-score at 10 µM | hit rate 0.35% among 310,000;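 active = fluorescence ratio B-score, a plate-corrected score, at least three library SD, with initial intensity B-score within 5 SD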
Target sequence (P51787 whole entry, looked up): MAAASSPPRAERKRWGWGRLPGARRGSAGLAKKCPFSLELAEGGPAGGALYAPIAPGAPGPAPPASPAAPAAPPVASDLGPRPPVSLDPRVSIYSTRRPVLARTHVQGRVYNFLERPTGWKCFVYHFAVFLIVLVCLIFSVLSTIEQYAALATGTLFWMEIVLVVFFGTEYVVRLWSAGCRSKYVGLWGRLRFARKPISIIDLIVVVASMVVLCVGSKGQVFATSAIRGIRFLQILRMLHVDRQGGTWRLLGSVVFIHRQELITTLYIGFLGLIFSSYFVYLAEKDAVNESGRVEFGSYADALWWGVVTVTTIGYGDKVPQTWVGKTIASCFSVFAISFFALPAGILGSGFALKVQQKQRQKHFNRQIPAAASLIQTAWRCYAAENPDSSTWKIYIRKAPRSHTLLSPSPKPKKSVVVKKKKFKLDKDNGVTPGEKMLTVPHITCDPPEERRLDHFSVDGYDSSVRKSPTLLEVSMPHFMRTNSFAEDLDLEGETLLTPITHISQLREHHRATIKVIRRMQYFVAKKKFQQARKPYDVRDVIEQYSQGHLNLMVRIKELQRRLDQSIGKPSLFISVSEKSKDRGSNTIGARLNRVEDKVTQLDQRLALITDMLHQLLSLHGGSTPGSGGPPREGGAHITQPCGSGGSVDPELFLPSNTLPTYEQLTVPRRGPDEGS
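Medium – assay buffer, equal DMSO in all wells · Material – CHO-K1 cell line with stable KCNQ1 potassium channel expression · Signal – kinetic FluxOR thallium fluorescence, 10-s 1-Hz baseline, 110-s post-stimulus read · Compound – single concentration per compound, DMSO matched to controls · Schedule – 37 °C overnight plating, 90-min dark dye load, 20-min compound pretreatment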
KCNQ1 inh: inhibitors of human KCNQ1 potassium channel; P51787; CHO-K1 KCNQ1, FluxOR thallium flux fluorescence; hits give high values; B-score at 10 µM; hit rate 1.3% among 310,000; AID 2642;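 active = compounds whose thallium flux B-score, printed positive for inhibition, exceeds three library SD while starting fluorescence stays within three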;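 also: channel opened by potassium depolarization with thallium stimulus after 20 min compound exposure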
PHOSPHO1 inh: PHOSPHO1 (human) inhibition; Q8TCT1; recombinant PHOSPHO1, absorbance phosphatase assay; inhibition, % at 13.3 µM; hit rate 1.1% among 290,000; AID 1565; in the data active = inhibition above about 60%
KCNK3 block: human KCNK3 channel inhibition, primary screen | O14649 | CHO-KCNK3 thallium flux, FluxOR fluorescence; hits give low values | B-score at 10 µM | hit rate 0.84% among 340,000;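 active = B-score under library mean minus 4 SD, starting fluorescence ratio at most library mean plus 5 SD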;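 also: more negative B-score means stronger inhibition of thallium flux through KCNK3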
hERG rescue: shields human hERG channel from block by proarrhythmic agents | CHO-hERG, FluxOR thallium flux, dofetilide IC70 present | hit rate 0.51% among 310,000 | AID 1511 | Q12809 | activation (rescue from dofetilide block), less the hit threshold, % at 10 µM;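 active = activation above the mean of controls blocked by dofetilide plus 5 SD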;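 also: thallium influx through hERG after potassium depolarization seen as dye fluorescence rise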
KCNK9 block conf: human KCNK9 inhibitor confirmation; shares compounds with KCNK9 block; HEK293 KCNK9 cells, FluxOR thallium flux fluorescence; inhibition, % at 10 µM; hit rate 43% among 4,900; AID 492992;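 active = thallium signal inhibited by more than 5 SD of the compound-free buffer control wells, on both duplicate plates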
Kir21 sel: mouse Kir2.1 off-target activity of KCNK9 modulators; inhibition, % at 10 µM; hit rate 4% among 4,900; shares compounds with KCNK9 block; Kir2.1 cells, FluxOR thallium flux fluorescence;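 active = thallium signal drop more than 5 SD beyond the mean of the no-compound control wells, seen in both duplicate plates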;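 also: signal is fluorescence rise after thallium addition divided by baseline fluorescence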
KCNK9 uninduced: non-induced cell nonspecific activity of KCNK9 modulators; inhibition, % at 10 µM; AID 492997; hit rate 40% among 4,900; shares compounds with KCNK9 block; non-induced KCNK9-HEK293, FluxOR thallium flux;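 active = thallium signal drop beyond 5 SD of the untreated control mean, on both duplicate plates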
Of the large screens only hits and unclear results are named; the others gave an inactive call (follow-up assays come after a bar, where shown).

COc1cc(NC(=O)c2nccnc2N)cc(C(=O)Nc2cccc(C(F)(F)F)c2)c1	none
CCOC(=O)c1nnc(-c2ccccc2)nc1N1CCSCC1	none
CCCCc1cc(=O)oc2c(C)c(OCC(=O)N3CCC(C(=O)O)(c4ccccc4)CC3)ccc12	none
c1ccc(CC2CCN(Cc3nc(-c4ccccc4)no3)CC2)cc1	none | KCNK9 block conf inactive | Kir21 sel inactive | KCNK9 uninduced inactive
Cc1ccc(SCCCn2cnc3ccccc3c2=O)cc1	none | KCNK9 block conf inactive | Kir21 sel inactive | KCNK9 uninduced inactive
CCN1CCCc2cc(CN(CCN3CCOCC3)C(=O)Nc3ccc(C)c(C)c3)ccc21	none | KCNK9 block conf inactive | Kir21 sel inactive | KCNK9 uninduced inactive
COc1ccc(C(=O)N2CCCC(Nc3ccc(C(C)C)cc3)C2)c(OC)n1 (configuration not stated)	none | KCNK9 block conf inactive | Kir21 sel inactive | KCNK9 uninduced inactive
CC1CCCC(NC(=O)CSC2=Nc3ccccc3C3CC=NN23)C1C (configuration not stated)	none (no result: KCNK9 block, KCNQ1 act, KCNQ1 inh, PHOSPHO1 inh, hERG rescue)
COc1ccccc1OCC(=O)N1CCC2(CC1)CC(=O)c1ccccc1O2	none (no result: PHOSPHO1 inh)
CN(Cc1ccccc1)C(NC(=O)c1ccccc1)C(Cl)(Cl)Cl (configuration not stated)	none | KCNK9 block conf inactive | Kir21 sel inactive | KCNK9 uninduced 41%
CN(Cc1ccccc1)C(=O)CSc1nc2c(c(C(F)(F)F)n1)CCc1ccccc1-2	none (no result: PHOSPHO1 inh) | KCNK9 block conf inactive | Kir21 sel inactive | KCNK9 uninduced inactive
Clc1cccc(N2CCN(Cc3nc(-c4ccccc4)no3)CC2)c1	none | KCNK9 block conf inactive | Kir21 sel inactive | KCNK9 uninduced inactive
Cc1ccc(NS(=O)(=O)c2ccc(C(=O)N3CCOCC3)cc2)cc1	none (no result: PHOSPHO1 inh)
COc1ccc(-c2cc(=O)oc3cc(OCC(=O)NCCN4CCOCC4)ccc23)cc1	none
Cc1cc(C(=O)OCC(=O)N2CCc3ccccc32)ccc1[N+](=O)[O-]	none (no result: KCNK9 block, KCNQ1 act, KCNQ1 inh, PHOSPHO1 inh, hERG rescue)
O=S(=O)(c1cccc(S(=O)(=O)N2CCCC2)c1)c1cccc(S(=O)(=O)N2CCCC2)c1	KCNK9 block -9.2 | KCNK9 block conf 54% | Kir21 sel inactive | KCNK9 uninduced inactive
COc1cc(OC)c2ccc(=O)oc2c1C(CCN1CCN(c2ccccc2)CC1)c1ccc(N(C)C)cc1 (configuration not stated)	none | KCNK9 block conf inactive | Kir21 sel inactive | KCNK9 uninduced inactive
CCCCc1cc(=O)oc2cc(OCC(=O)N3C[C@H]4C[C@@H](C3)c3cccc(=O)n3C4)ccc12	none
CCOC(=O)C1CCCN(Cc2cc(=O)oc3cc(C)ccc23)C1 (configuration not stated)	none
Cn1c(C(=O)N2CCN(c3cccc(C(F)(F)F)c3)CC2)cc2sccc21	none | KCNK9 block conf inactive | Kir21 sel inactive | KCNK9 uninduced inactive
Cc1ccccc1NC(=S)NCc1ccc2[nH]c3c(c2c1)CCCC3	none | KCNK9 block conf inactive | Kir21 sel inactive | KCNK9 uninduced inactive
Cc1ccc(C)c(N2CCN(CCCc3ccccc3)CC2)c1	none | KCNK9 block conf inactive | Kir21 sel inactive | KCNK9 uninduced inactive
O=C(c1ccc(-c2cccc(C(F)(F)F)c2)o1)N1CCN(c2ccccc2O)CC1	KCNK9 block -8.5 | KCNK9 block conf 50% | Kir21 sel inactive | KCNK9 uninduced inactive
N=c1n(CC(=O)c2ccc(Br)s2)c2ccccc2n1Cc1ccccc1	KCNK9 block -10 | KCNK9 block conf 52% | Kir21 sel inactive | KCNK9 uninduced 30%
COc1ccc2cc(C(=O)C3CCCN(C(=O)c4cnn(C(C)C)c4)C3)ccc2c1 (configuration not stated)	none | KCNK9 block conf inactive | Kir21 sel inactive | KCNK9 uninduced inactive
COc1cccc(/C=N/NC(=O)c2csc(-n3nc(C)cc3C(F)(F)F)n2)c1	KCNK9 block -15 | KCNK9 block conf inactive | Kir21 sel inactive | KCNK9 uninduced inactive
Cc1cc(S(=O)(=O)N2CCCCCC2)c(Cl)cc1Cl	none | KCNK9 block conf inactive | Kir21 sel inactive | KCNK9 uninduced inactive
Nc1[nH]n2c(=O)c3c(nc2c1N=Nc1ccc(Cl)cc1)CCCC3	KCNK9 block -9.62 | KCNK9 block conf 39.0% | Kir21 sel inactive | KCNK9 uninduced inactive
COc1cccc(NC(=O)Cn2c(=O)n(CC3CCCO3)c(=O)c3ccccc32)c1 (configuration not stated)	none
Cc1ccc(-c2nn(-c3ccccc3)cc2/C=C2\SC(=S)N(CC(=O)O)C2=O)cc1	none
CCN1C(=O)/C(=C\c2ccc(-c3ccc([N+](=O)[O-])cc3OC)o2)SC1=Nc1cccc(C(=O)O)c1	none | KCNK9 block conf inactive | Kir21 sel inactive | KCNK9 uninduced inactive
CC1Cc2ccccc2N1C(=O)c1cc2sccc2n1Cc1ccc(F)cc1 (configuration not stated)	KCNK9 block -9.82, KCNQ1 inh 8 | KCNK9 block conf 37.0% | Kir21 sel inactive | KCNK9 uninduced 23.0%
COc1cc(C)ccc1N(CCCN1C(=O)c2cccc3cccc(c23)C1=O)C(=O)c1cccs1	KCNK9 block -14 | KCNK9 block conf 80% | Kir21 sel inactive | KCNK9 uninduced 34%
CCCCCCCCS(=O)c1sc2nc3c(cc2c1N)CCCC3 (configuration not stated)	none (no result: PHOSPHO1 inh)
COc1ccc2[nH]c(=O)c(-c3nnn(-c4ccc(Cl)c(Cl)c4)n3)cc2c1	none (no result: PHOSPHO1 inh, KCNK3 block)
COc1ccc(OCCC(=O)Nc2cc3c(cc2C(=O)O)OCCCO3)cc1	none (no result: KCNK9 block, KCNQ1 act, KCNQ1 inh, PHOSPHO1 inh, hERG rescue)
Cc1cc(C)c(-c2csc(NC(=O)COC(=O)c3ccc4c(c3)OCO4)n2)c(C)c1	none | KCNK9 block conf inactive | Kir21 sel inactive | KCNK9 uninduced inactive
CCN(CC)C(=O)CSc1nc2ccccc2c(=O)n1CC	none
COC(=O)C1=C(N)Oc2cc(C)n(CC3CCCO3)c(=O)c2C1c1ccc(Cl)c(Cl)c1 (configuration not stated)	KCNK9 block -9.1 | KCNK9 block conf 35% | Kir21 sel inactive | KCNK9 uninduced 52%
Cc1ccc(SCCN2CCC(NC(=O)OCc3ccccc3)CCC2=O)cc1 (configuration not stated)	none | KCNK9 block conf inactive | Kir21 sel inactive | KCNK9 uninduced inactive
CC(=O)N1N=C(c2ccc(Cl)cc2)OC1c1ccc(C(C)C)cc1 (configuration not stated)	KCNQ1 inh 6 | KCNK9 block conf inactive | Kir21 sel inactive | KCNK9 uninduced 27%
Cc1cc(C)c(C)c(OCCCCN(C)Cc2ccccc2)c1	none | KCNK9 block conf inactive | Kir21 sel 46% | KCNK9 uninduced inactive
COc1ccc(CC2(C)OC(c3ccc(Cl)cc3)=NN2C(C)=O)cc1 (configuration not stated)	none | KCNK9 block conf inactive | Kir21 sel inactive | KCNK9 uninduced inactive
Cc1ccc(SCCN2CCC(C(C)(C)C)CCC2=O)cc1 (configuration not stated)	none | KCNK9 block conf inactive | Kir21 sel inactive | KCNK9 uninduced inactive

Screening data deposited in PubChem by several laboratories.
